# According to ChEMBL document CHEMBL3627689, “Structural design, synthesis and pharmacological evaluation of 4-thiazolidinones against Trypanosoma cruzi” (Bioorg Med Chem, 2015):
# Active and inactive are the calls of the source. The calls are words filed in the database; no cut-off is given here.
# Experiments:
# Trypanosoma cruzi [1] = experiment: Antiparasitic activity against bloodstream trypomastigote stage of Trypanosoma cruzi Y assessed as parasite viability after 24 hrs by Neubauer chamber analysis; type: functional, organism-based
# Summary of the method: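 Y strain bloodstream trypomastigotes were harvested from infected LLC-MK2 cell supernatants. They were exposed to compounds at five concentrations for 24 h at 37 °C, 5% CO₂. Viable parasites were counted in a Neubauer chamber by motility. Inhibition was calculated relative to untreated cultures, and IC50 was derived by non-linear regression.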
# [2] = Cytotoxicity against mouse J774 cells assessed as cell viability after 72 hrs by Alamar Blue assay; type: cell-based
# Summary of the method: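 J774 macrophages were plated at 5 × 10⁴ cells/mL in RPMI + 10% FBS with gentamycin and grown 24 h at 37 °C, 5% CO₂. Compounds in DMSO (final <1%) were added at six concentrations (0.41–100 µM) in triplicate for 72 h. Viability was read by AlamarBlue at 570/600 nm after 6 h. CC50 came from three independent experiments, with gentian violet as positive control.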
# [3] = molecular target: Cruzipain (Trypanosoma cruzi) (UniProt P25779); experiment: Competitive inhibition of Trypanosoma cruzi Cruzain using Z-FR-AMC as substrate at 100 uM preincubated for 10 mins followed by substrate addition measured every 12 secs for 5 mins by fluorescence assay relative to control
# Chain of Cruzipain (Trypanosoma cruzi) (P25779 123-467 limits assumed): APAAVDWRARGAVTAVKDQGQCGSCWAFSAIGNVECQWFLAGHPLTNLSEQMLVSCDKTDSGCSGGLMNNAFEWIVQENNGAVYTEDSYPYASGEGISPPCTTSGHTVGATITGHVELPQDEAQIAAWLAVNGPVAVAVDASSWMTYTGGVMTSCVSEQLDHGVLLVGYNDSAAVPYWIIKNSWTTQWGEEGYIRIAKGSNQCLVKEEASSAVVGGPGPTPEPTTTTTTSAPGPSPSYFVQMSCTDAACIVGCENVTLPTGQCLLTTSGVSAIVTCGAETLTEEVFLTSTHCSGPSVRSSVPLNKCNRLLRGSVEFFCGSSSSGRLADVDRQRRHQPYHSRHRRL
# Trypanosoma cruzi [4] = experiment: Antiparasitic activity against amastigote stage of Trypanosoma cruzi Y in BALB/c mouse macrophages assessed as decrease in number of infected cells at 50 uM incubated for 6 hrs by Giemsa staining-based optical microscopic analysis; type: functional, organism-based
# Summary of the method: (§1)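 Thioglycolate-elicited peritoneal macrophages from BALB/c mice, 2 × 10⁵ cells/well on coverslips in RPMI + 10% FBS for 24 h, then infected with Y strain trypomastigotes (10 per macrophage) for 2 h. Free parasites washed off. Compounds added at 50 µM for 6 h, medium replaced, 3 days further culture. Methanol fixation, Giemsa staining, 100 cells counted per slide. Triplicate, two independent experiments.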
# Trypanosoma cruzi [5] = experiment: Antiparasitic activity against amastigote stage of Trypanosoma cruzi Y in BALB/c mouse macrophages assessed as decrease in number of intracellular amastigotes at 50 uM incubated for 6 hrs by Giemsa staining-based optical microscopic analysis; type: functional, organism-based; summary of the method: as §1
# Trypanosoma cruzi [6] = experiment: Antiparasitic activity against bloodstream trypomastigote stage of Trypanosoma cruzi Y infected in BALB/c mouse assessed as reduction of parasitemia at 100 mg/kg, po qd administered for 5 days measured on day 10 post infection relative to vehicle-treated control; type: functional; parameters: scale not given: the % may be the effect or the level left
# Summary of the method: (§2)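 Female BALB/c mice (6 per group, randomized) were infected with 10⁴ Y strain trypomastigotes. They were dosed orally at 100 mg/kg once daily for 5 days starting day 5 post-infection. Parasitemia was counted as trypomastigotes in fresh blood. Reduction = (vehicle mean − treated mean)/vehicle mean × 100%.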
# Trypanosoma cruzi [7] = experiment: Antiparasitic activity against bloodstream trypomastigote stage of Trypanosoma cruzi Y infected in BALB/c mouse assessed as reduction of parasitemia at 100 mg/kg, po qd administered for 5 days measured on day 12 post infection relative to vehicle-treated control; type: functional; parameters: scale not given: the % may be the effect or the level left; summary of the method: as §2
# Trypanosoma cruzi [8] = experiment: Antiparasitic activity against bloodstream trypomastigote stage of Trypanosoma cruzi Y infected in BALB/c mouse assessed as increase in survival rate by measuring mortality at 100 mg/kg, po qd administered for 5 days measured until 30 days; type: functional, organism-based
# Summary of the method: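 Female BALB/c mice (6 per group) were infected with 10⁴ Y strain trypomastigotes. From day 5 post-infection they received 100 mg/kg orally once daily for 5 days. Controls were vehicle (untreated infected) and benznidazole 100 mg/kg. Survival was followed for 30 days after infection in one experiment.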
# Mus musculus = experiment: Toxicity in BALB/c mouse infected with bloodstream trypomastigote stage of Trypanosoma cruzi Y assessed as body weight loss at 100 mg/kg, po qd administered for 5 days; type: organism-based; details: in vivo, 120 h
# [9] = Selectivity index, ratio of CC50 for mouse J774 cells to IC50 for bloodstream trypomastigote stage of Trypanosoma cruzi Y
# Leishmania = experiment: Antiparasitic activity against Leishmania; type: functional
# Trypanosoma cruzi [10] = experiment: Antiparasitic activity against amastigote stage of Trypanosoma cruzi Y in BALB/c mouse macrophages assessed as decrease in number of intracellular amastigotes incubated for 6 hrs by Giemsa staining-based optical microscopic analysis; type: functional, organism-based
# Summary of the method: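 Peritoneal BALB/c macrophages (thioglycolate-elicited) were infected with Y strain trypomastigotes at 10:1 for 2 h and washed. Compounds at five concentrations (1–50 µM) were applied for 6 h, followed by fresh medium and 3 days of culture. Amastigotes per 100 macrophages were counted after Giemsa staining.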
# Trypanosoma cruzi [11] = experiment: Potency index, ratio of benznidazole IC50 to compound IC50 for bloodstream trypomastigote stage of Trypanosoma cruzi Y; type: functional
# Trypanosoma cruzi [12] = experiment: Potency index, ratio of benznidazole IC50 to compound IC50 for amastigote stage of Trypanosoma cruzi Y in BALB/c mouse macrophages; type: functional
# Trypanosoma cruzi [13] = experiment: Antichagasic activity against Trypanosoma cruzi; type: functional
Structure (SMILES),IC50 (Trypanosoma cruzi [1]),inhibition [3],CC50 at 72 h [2],Ratio CC50/IC50 [9],further results
C/C(=N\N=C1\SC(C)C(=O)N1C)c1ccc(Cl)c(Cl)c1 (centres undefined),> 50 µM,32%,> 100 µM,,
O=C(Cn1ccnc1[N+](=O)[O-])NCc1ccccc1 [BENZNIDAZOLE],10.6 µM,,> 100 µM,>9.4,Activity (Trypanosoma cruzi [4]): Active; Activity (Trypanosoma cruzi [5]): Active; Activity (Trypanosoma cruzi [6]): >99%; Activity (Trypanosoma cruzi [7]): >99%; Activity (Trypanosoma cruzi [8]): Active; Activity (Mus musculus): Non-toxic
CNC(=S)N/N=C(\C)c1ccc(Cl)c(Cl)c1,11.2 µM,28%,> 100 µM,,
O=C(N[C@@H](Cn1ccnc1)c1ccc(Cl)cc1Cl)c1ccc(-c2nnc(-c3ccccc3)o2)cc1,,,,,Activity (Leishmania): 60%
C/C(=N\N=C1/NC(=O)C(C(C)C)S1)c1ccc(Cl)c(Cl)c1 (centres undefined),16.9 µM,49%,> 100 µM,>5.9,
C/C(=N\N=C1\SCC(=O)N1C)c1ccc(Cl)c(Cl)c1,> 50 µM,0%,> 100 µM,,
CCC1S/C(=N/N=C(\C)c2ccc(Cl)c(Cl)c2)N(c2ccccc2)C1=O (centres undefined),2.9 µM,24%,23.3 µM,8,Activity (Trypanosoma cruzi [4]): Active; Activity (Trypanosoma cruzi [5]): Active; IC50 (Trypanosoma cruzi [10]): 3.2 µM; Ratio IC50 (Trypanosoma cruzi [11]): 3; Ratio IC50 (Trypanosoma cruzi [12]): 4
C/C(=N\N=C1/NC(=O)CS1)c1ccc(Cl)c(Cl)c1,> 50 µM,54%,76.5 µM,,
O=C(N[C@@H](Cn1ccnc1)c1ccc(-c2ccc(F)cc2)cc1F)c1ccc(-c2nnc(-c3ccccc3)o2)cc1,,,,,Activity (Leishmania): 89%; Activity (Trypanosoma cruzi [13]): 100%
C/C(=N\N=C1\SC(C(C)C)C(=O)N1c1ccccc1)c1ccc(Cl)c(Cl)c1 (centres undefined),1.7 µM,23%,> 100 µM,>58,Activity (Trypanosoma cruzi [4]): Active; Activity (Trypanosoma cruzi [5]): Active; IC50 (Trypanosoma cruzi [10]): 3.1 µM; Activity (Trypanosoma cruzi [6]): 86.7%; Activity (Trypanosoma cruzi [7]): 97.1%; Activity (Trypanosoma cruzi [8]): Active; Ratio IC50 (Trypanosoma cruzi [11]): 6; Ratio IC50 (Trypanosoma cruzi [12]): 4; Activity (Mus musculus): Non-toxic
C/C(=N\N=C1/NC(=O)C(C)S1)c1ccc(Cl)c(Cl)c1 (centres undefined),49.5 µM,49%,> 100 µM,>2,
CCC1S/C(=N/N=C(\C)c2ccc(Cl)c(Cl)c2)NC1=O (centres undefined),> 50 µM,49%,76.7 µM,,
CN(C)c1ccc(C(=C2C=CC(=[N+](C)C)C=C2)c2ccc(N(C)C)cc2)cc1 [GENTIAN VIOLET],,,0.45 µM,,
C/C(=N\N=C1\SC(C(C)C)C(=O)N1C)c1ccc(Cl)c(Cl)c1 (centres undefined),> 50 µM,38%,> 100 µM,,
CCC1S/C(=N/N=C(\C)c2ccc(Cl)c(Cl)c2)N(C)C1=O (centres undefined),48.5 µM,20%,> 100 µM,>2,

# More lines, main results first:
IC50 (Trypanosoma cruzi [1]),inhibition [3],Structure (SMILES),CC50 at 72 h [2],Ratio CC50/IC50 [9],further results
> 50 µM,43%,C/C(=N\N=C1\SCC(=O)N1c1ccccc1)c1ccc(Cl)c(Cl)c1,> 100 µM,,
> 50 µM,0%,C/C(=N\NC(=S)Nc1ccccc1)c1ccc(Cl)c(Cl)c1,> 100 µM,,
41.5 µM,29%,C/C(=N\N=C1\SC(c2ccccc2)C(=O)N1C)c1ccc(Cl)c(Cl)c1 (centres undefined),97.6 µM,,
7.1 µM,85%,C/C(=N\N=C(\N)S)c1ccc(Cl)c(Cl)c1,13.4 µM,1.7,
4.2 µM,43%,C/C(=N\N=C1\SC(C)C(=O)N1c1ccccc1)c1ccc(Cl)c(Cl)c1 (centres undefined),26.1 µM,6,Activity (Trypanosoma cruzi [4]): Active; Activity (Trypanosoma cruzi [5]): Active; IC50 (Trypanosoma cruzi [10]): 5.9 µM; Ratio IC50 (Trypanosoma cruzi [11]): 2; Ratio IC50 (Trypanosoma cruzi [12]): 2
17.7 µM,27%,C/C(=N\N=C1\SC(c2ccccc2)C(=O)N1c1ccccc1)c1ccc(Cl)c(Cl)c1 (centres undefined),27.1 µM,1.5,
> 50 µM,61%,C/C(=N\N=C1/NC(=O)C(c2ccccc2)S1)c1ccc(Cl)c(Cl)c1 (centres undefined),96.9 µM,,
